Data published in ChEMBL document CHEMBL1649102, “Stereochemical survey of digitoxin monosaccharides: new anticancer analogues with enhanced apoptotic activity and growth inhibitory effect on human non-small cell lung cancer cell” (ACS Med Chem Lett, 2011).
The source made the active and inactive calls. The calls are words filed in the database; no cut-off is given here.

Columns and labels:
[1] = system: SK-MEL-28; assay: Growth inhibition of human SK-MEL-28 cells; type: functional
Outline: (§1)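 NCI-60 panel SRB assay. Cells in RPMI 1640 with 5% FBS and 2 mM L-glutamine, plated at 5,000-40,000 cells/well and grown 24 h before dosing; time-zero plates TCA-fixed. Five concentrations (10-fold or ½ log dilutions, from DMSO stock) applied for 48 h at 37°C. TCA fixation (16% final for suspension cells), SRB stain, absorbance 515 nm; GI50 from net protein increase versus control.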

[2] = system: PC-3; assay: Growth inhibition of human PC3 cells; type: functional
Outline: (§2)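 NCI-60 cell lines grown in RPMI 1640 with 5% FBS and 2 mM L-glutamine, plated at 5,000–40,000 cells/well and preincubated 24 h. Time-zero plates were TCA-fixed. Drug was given at five concentrations (10-fold or ½-log dilutions from DMSO stock) for 48 h at 37°C. Cells were TCA-fixed, stained with SRB, and read at 515 nm. GI50 is where [(Ti−Tz)/(C−Tz)]×100 = 50.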

[3] = system: SK-OV-3; assay: Growth inhibition of human SKOV3 cells; type: functional; outline: as §1
[4] = system: LOX IMVI; assay: Growth inhibition of human LOXIMVI cells; type: functional; outline: as §2
[5] = system: HOP-62; assay: Growth inhibition of human HOP62 cells; type: functional; outline: as §2
[6] = system: Malme-3M; assay: Growth inhibition of human MALME-3M cells; type: functional; outline: as §2
[7] = system: M14; assay: Growth inhibition of human M14 cells; type: functional; outline: as §2
[8] = system: RXF 393; assay: Growth inhibition of human RXF393 cells; type: functional; outline: as §2
[9] = system: DU-145; assay: Growth inhibition of human DU145 cells; type: functional; outline: as §2
[10] = system: SN12C; assay: Growth inhibition of human SN12C cells; type: functional; outline: as §1
[11] = system: MDA-MB-435; assay: Growth inhibition of human MDA-MB-435 cells; type: functional; outline: as §2
[12] = system: UO-31; assay: Growth inhibition of human UO31 cells; type: functional; outline: as §1
[13] = system: SK-MEL-5; assay: Growth inhibition of human SK-MEL-5 cells; type: functional; outline: as §1
[14] = system: NCI-H460; assay: Cytotoxicity against human NCI-H460 cells assessed as cell death at 50 nM after 12 hrs by Hoechst-33342 staining and propidium iodide staining; type: functional, cell-based; conditions: NCI-H460, 12 h
Outline: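 NCI-H460 cells were seeded at 50,000 cells/well for 12 h, then exposed 12 h in serum-free medium (DMSO <0.1%). Cells were stained with Hoechst 33342 (10 µg/ml) and propidium iodide (20 µg/ml) for 30 min at 37°C. Condensed or fragmented nuclei were scored by fluorescence microscopy, and apoptotic index = apoptotic/total nuclei ×100. Duplicate wells, ≥3 runs (N = 6).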

[15] = system: A498; assay: Growth inhibition of human A498 cells; type: functional; outline: as §2
[16] = system: IGROV-1; assay: Growth inhibition of human IGROV1 cells; type: functional; outline: as §2
[17] = system: OVCAR-4; assay: Growth inhibition of human OVCAR4 cells; type: functional; outline: as §2
[18] = system: OVCAR-3; assay: Growth inhibition of human OVCAR3 cells; type: functional; outline: as §2
[19] = system: UACC-257; assay: Growth inhibition of human UACC257 cells; type: functional; outline: as §1
[20] = system: SF-539; assay: Growth inhibition of human SF539 cells; type: functional; outline: as §2
[21] = system: SF-295; assay: Growth inhibition of human SF295 cells; type: functional; outline: as §2
[22] = system: SNB-75; assay: Growth inhibition of human SNB75 cells; type: functional; outline: as §1
[23] = system: A549; assay: Growth inhibition of human A549 cells; type: functional; outline: as §2
[24] = system: MOLT-4; assay: Growth inhibition of human MOLT4 cells; type: functional; outline: as §2
[25] = system: OVCAR-5; assay: Growth inhibition of human OVCAR5 cells; type: functional; outline: as §2
[26] = system: KM12; assay: Growth inhibition of human KM12 cells; type: functional; outline: as §2
[27] = system: MCF7; assay: Growth inhibition of human MCF7 cells; type: functional; outline: as §2
[28] = system: HT-29; assay: Growth inhibition of human HT-29 cells; type: functional; outline: as §2
[29] = system: HOP-92; assay: Growth inhibition of human HOP92 cells; type: functional; outline: as §2
[30] = system: BT-549; assay: Growth inhibition of human BT549 cells; type: functional; outline: as §2
[31] = system: ACHN; assay: Growth inhibition of human ACHN cells; type: functional; outline: as §2
[32] = system: HCT-116; assay: Growth inhibition of human HCT116 cells; type: functional; outline: as §2
[33] = system: COLO 205; assay: Growth inhibition of human COLO205 cells; type: functional; outline: as §2
[34] = system: NCI-H460; assay: Induction of apoptosis human NCI-H460 cells assessed as cellular degradation at 50 nM after 12 hrs by Hoechst-33342 staining; type: functional
Outline: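 NCI-H460 seeded 50,000 cells/well for 12 h, then exposed 12 h in serum-free medium (DMSO <0.1%). Stained 30 min at 37°C with 10 µg/ml Hoechst 33342 plus 20 µg/ml propidium iodide. Condensed or fragmented nuclei scored by fluorescence microscopy; apoptotic index = apoptotic/total nuclei ×100. 2 replicate wells, ≥3 runs (N = 6).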

[35] = system: NCI/ADR-RES; assay: Growth inhibition of human NCI/ADR-RES cells; type: functional; outline: as §2
[36] = system: U-251; assay: Growth inhibition of human U251 cells; type: functional; outline: as §1
[37] = system: CCRF-CEM; assay: Growth inhibition of human CCRF-CEM cells; type: functional; outline: as §2
[38] = system: 786-0; assay: Growth inhibition of human 786-0 cells; type: functional; outline: as §2
[39] = system: UACC-62; assay: Growth inhibition of human UACC62 cells; type: functional; outline: as §1
[40] = system: NCI-H460; assay: Growth inhibition of human NCI-H460 cells; type: functional; outline: as §2
[41] = system: SW-620; assay: Growth inhibition of human SW620 cells; type: functional; outline: as §1
[42] = Growth inhibition of human NCI60 cells; type: functional; outline: as §2
[43] = system: MDA-N; assay: Growth inhibition of human MDA-N cells; type: functional; outline: as §2
[44] = system: HL-60(TB); assay: Growth inhibition of human HL-60(TB) cells; type: functional; outline: as §2
[45] = system: NCI-H23; assay: Growth inhibition of human NCI-H23 cells; type: functional; outline: as §2
[46] = system: SF-268; assay: Growth inhibition of human SF268 cells; type: functional; outline: as §2
[47] = system: MDA-MB-231; assay: Growth inhibition of human MDA-MB-231 cells; type: functional; outline: as §2
[48] = system: NCI-H522; assay: Growth inhibition of human NCI-H522 cells; type: functional; outline: as §2
[49] = system: NCI-H322M; assay: Growth inhibition of human NCI-H322M cells; type: functional; outline: as §2
[50] = system: CAKI-1; assay: Growth inhibition of human Caki1 cells; type: functional; outline: as §2
[51] = system: TK-10; assay: Growth inhibition of human TK10 cells; type: functional; outline: as §1
[52] = system: SK-MEL-2; assay: Growth inhibition of human SK-MEL-2 cells; type: functional; outline: as §2
[53] = system: HCC 2998; assay: Growth inhibition of human HCC2998 cells; type: functional; outline: as §2
[54] = system: T47D; assay: Growth inhibition of human T47D cells; type: functional; outline: as §1
[55] = system: EKVX; assay: Growth inhibition of human EKVX cells; type: functional; outline: as §2
[56] = system: SNB-19; assay: Growth inhibition of human SNB19 cells; type: functional; outline: as §1
[57] = system: HCT-15; assay: Growth inhibition of human HCT15 cells; type: functional; outline: as §2
[58] = system: SR; assay: Growth inhibition of human SR cells; type: functional; outline: as §1
[59] = Growth inhibition of human Hs 578T cells; type: functional; outline: as §2
[60] = system: OVCAR-8; assay: Growth inhibition of human OVCAR8 cells; type: functional; outline: as §2
[61] = system: NCI-H226; assay: Growth inhibition of human NCI-H226 cells; type: functional; outline: as §2
[62] = Growth inhibition of human […] cells; type: functional; outline: as §2
[63] = system: K562; assay: Growth inhibition of human K562 cells; type: functional; outline: as §2
[64] = system: NCI-H460; assay: Growth inhibition of human NCI-H460 cells after 48 hrs by MTT assay; type: functional; conditions: NCI-H460, 48 h
Outline: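 NCI-H460 cells in RPMI 1640 with 10% FBS were seeded at 10,000 cells/well for 12 h. Drug was diluted 1000× from DMSO into 1% FBS medium (DMSO <0.1%). Time-course runs used 50 nM; dose–response runs used 48 h exposure. Viability was read by MTT (4 h), with formazan dissolved in DMSO for 45 min and read at 562 nm. Triplicate wells, ≥3 runs (N = 9), two-way ANOVA.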

Structure (SMILES): C[C@@H]1O[C@@H](O[C@H]2CC[C@@]3(C)[C@H](CC[C@@H]4[C@@H]3CC[C@]3(C)[C@@H](C5=CC(=O)OC5)CC[C@]43O)C2)[C@H](O)[C@H](O)[C@H]1O
- GI50 [1]: < 10 nM
- GI50 [2]: < 10 nM
- GI50 [3]: < 10 nM
- GI50 [4]: < 10 nM
- GI50 [5]: < 10 nM
- GI50 [6]: < 10 nM
- GI50 [7]: < 10 nM
- GI50 [8]: < 10 nM
- GI50 [9]: < 10 nM
- GI50 [10]: < 10 nM
- GI50 [11]: < 10 nM
- GI50 [12]: < 10 nM
- GI50 [13]: < 10 nM
- IC50 [14]: 46.7 nM
- GI50 [15]: < 10 nM
- GI50 [16]: < 10 nM
- GI50 [17]: < 10 nM
- GI50 [18]: < 10 nM
- GI50 [19]: < 10 nM
- GI50 [20]: < 10 nM
- GI50 [21]: < 10 nM
- GI50 [22]: < 10 nM
- GI50 [23]: < 10 nM
- GI50 [24]: < 10 nM
- GI50 [25]: < 10 nM
- GI50 [26]: < 10 nM
- GI50 [27]: < 10 nM
- GI50 [28]: < 10 nM
- GI50 [29]: < 10 nM
- GI50 [30]: < 10 nM
- GI50 [31]: < 10 nM
- GI50 [32]: < 10 nM
- GI50 [33]: < 10 nM
- Activity [34]: Active
- Activity ([34]; record 2): 45.8%
- GI50 [35]: < 10 nM
- GI50 [36]: < 10 nM
- GI50 [37]: < 10 nM
- GI50 [38]: < 10 nM
- GI50 [39]: < 10 nM
- GI50 [40]: < 10 nM
- GI50 [41]: < 10 nM
- GI50 [42]: 1 nM
- GI50 [43]: < 10 nM
- GI50 [44]: < 10 nM
- GI50 [45]: < 10 nM
- GI50 [46]: < 10 nM
- GI50 [47]: < 10 nM
- GI50 [48]: < 10 nM
- GI50 [49]: < 10 nM
- GI50 [50]: < 10 nM
- GI50 [51]: < 10 nM
- GI50 [52]: < 10 nM
- GI50 [53]: < 10 nM
- GI50 [54]: < 10 nM
- GI50 [55]: < 10 nM
- GI50 [56]: < 10 nM
- GI50 [57]: < 10 nM
- GI50 [58]: < 10 nM
- GI50 [59]: < 10 nM
- GI50 [60]: < 10 nM
- GI50 [61]: < 10 nM
- GI50 [62]: < 10 nM
- GI50 [63]: < 10 nM

Structure (SMILES): C[C@@H]1O[C@H](O[C@H]2CC[C@@]3(C)[C@H](CC[C@@H]4[C@@H]3CC[C@]3(C)[C@@H](C5=CC(=O)OC5)CC[C@]43O)C2)C[C@@H](O)[C@H]1O
- GI50 [42]: > 50 nM

Structure (SMILES): C[C@@H]1O[C@@H](O[C@H]2CC[C@@]3(C)[C@H](CC[C@@H]4[C@@H]3CC[C@]3(C)[C@@H](C5=CC(=O)OC5)CC[C@]43O)C2)CC[C@H]1O [RAMNODIGIN]
- growth inhibition (GI) [8]: Active
- growth inhibition (GI) [9]: Active
- growth inhibition (GI) [10]: Active
- growth inhibition (GI) [12]: Active
- IC50 [14]: 55.7 nM
- growth inhibition (GI) [15]: Active
- growth inhibition (GI) [18]: Active
- growth inhibition (GI) [23]: Active
- growth inhibition (GI) [24]: Active
- growth inhibition (GI) [31]: Active
- growth inhibition (GI) [32]: Active
- Activity [34]: 33%
- growth inhibition (GI) [38]: Active
- GI50 [64]: 2.2 nM
- growth inhibition (GI) [40]: Active
- GI50 [42]: 12 nM
- growth inhibition (GI) [50]: Active
- growth inhibition (GI) [51]: Active
- growth inhibition (GI) [60]: Active
